The nature of data set [1]: Cmax in healthy human at 150 mg, po administered as single dose by HPLC-tandem mass spectrometry under fed conditions. It is filed as ADME, organism-based. Further details: dose 150 mg, route oral; call rule not given here. The conditions noted are these: in vivo. The method, boiled down:
(§1)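 Open-label crossover in 18 healthy volunteers (9 male, 9 female, mean age 26). Each received marketed oseltamivir 150 mg orally, once fasted from midnight and once after a high-fat, high-calorie breakfast, with a 7-10 day washout. Plasma and urine collected over 0-72 h and analysed by HPLC-MS/MS. AUC and Cmax compared after log transformation.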

The nature of data set [2]: AUC(0 to 6 hrs) in adult fasted Sprague-Dawley rat at 30 mg/kg, po administered as 125 mM aqueous Gly-Sar solution by HPLC-tandem mass spectrometry. It counts as ADME, organism-based. Also on record: time < 6 hr, dose 30 mg/kg, route oral. The conditions noted are these: plasma. The method, boiled down: (§2)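 Adult male Sprague-Dawley rats (243-283 g), jugular-cannulated, fasted from 6 h before dosing through the 6-h study. Given 30 mg/kg orally (free base) at 10 ml/kg, n=3/group. Blood sampled at 0.25-6 h into K2EDTA with dichlorvos esterase inhibitor. Plasma assayed by LC-MS/MS (0.1-500 μg/l). Noncompartmental analysis: linear-trapezoid AUC; infinity extrapolation via log-linear terminal λz.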

Data set [3] is described as follows: Drug uptake in CHOK1 cells expressing human PEPT1 at pH 5 by HPLC coupled with radiodetection analysis. It is filed as ADME, cell-based, Cricetulus griseus. The conditions noted are these: chinese hamster, cho-k1, pH 5. The method, boiled down:
(§3)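 Accumulation of [14C]oseltamivir or its carboxylate in CHO-PEPT1 versus CHO-K1 cells. Conditions varied: KH buffer (with MES) or Hanks' balanced salt solution, pH 5 or 6 readjusted after substrate addition, 30 s to 15 min at 37°C. Uptake was quenched with ice-cold PBS-BSA, followed by Triton X-100 lysis, scintillation counting, and BCA protein normalization. HPLC-radiodetection checked ester stability.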

The nature of data set [4]: Cmax in adult fed Sprague-Dawley rat at 30 mg/kg, po administered as 125 mM aqueous Gly-Sar solution by HPLC-tandem mass spectrometry. It is filed as ADME, organism-based. Also on record: dose 30 mg/kg, route oral. The conditions noted are these: in vivo. The method, boiled down: (§4)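 Adult cannulated Sprague-Dawley rats, fasted (from 6 h predose) or fed, dosed orally at 30 mg/kg (10 ml/kg), 3 per group. Serial jugular plasma with dichlorvos stabilisation, measured by LC-MS/MS. Cmax read graphically from the concentration-time profile.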

Data set [5] can be described thus: Drug uptake in CHOK1 cells at pH 6 by HPLC coupled with radiodetection analysis. It counts as ADME, cell-based, Cricetulus griseus. The conditions noted are these: chinese hamster, cho-k1, pH 6.
A short description of data set [6]: AUC(0 to infinity) in healthy human at 150 mg, po administered as single dose by HPLC-tandem mass spectrometry under fasting conditions. It counts as ADME, organism-based. Also on record: dose 150 mg, route oral, time infinity. The conditions noted are these: plasma. In a few lines: as §1
The nature of data set [7]: AUC(0 to 24 hrs) in adult fed Sprague-Dawley rat at 30 mg/kg, po administered as solution in bovine milk by HPLC-tandem mass spectrometry. It is filed as ADME, organism-based. Further details: time < 24 hr, dose 30 mg/kg, route oral. The conditions noted are these: in vivo. The method, boiled down: (§5)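 Sprague-Dawley males, 7-8 weeks, 243-283 g, jugular-cannulated, 3 days' recovery; fed (chow ad libitum). Single oral dose of 30 mg/kg (free base) at 10 ml/kg; 3 rats/group. Jugular blood taken at 0.25-24 h into K2EDTA with dichlorvos, kept on ice. Plasma analysed by validated LC-MS/MS (0.1-500 μg/l). Noncompartmental analysis; AUC by linear trapezoid, AUC0-∞ extrapolated using λz.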

Data set [8] can be described thus: AUC(0 to 24 hrs) in healthy human at 150 mg, po administered as single dose by HPLC-tandem mass spectrometry under fasting conditions. Also on record: dose 150 mg, time < 24 hr, route oral. The conditions noted are these: plasma. It counts as ADME, organism-based. In a few lines:
as §1

The nature of data set [9]: Apparent oral clearance in healthy human at 150 mg, po administered as single dose by HPLC-tandem mass spectrometry under fed conditions. It counts as ADME, organism-based. The conditions noted are these: in vivo. In a few lines:
as §1

The nature of data set [10]: Drug excretion in healthy human urine assessed as unchanged drug level at 150 mg, po administered as single dose by HPLC-tandem mass spectrometry under fasting conditions. It is filed as ADME, organism-based. The conditions noted are these: read-out: Drug excretion. In a few lines:
as §1

Data set [11] can be described thus: Tmax in juvenile fasted Sprague-Dawley rat at 30 mg/kg, po administered as water solution by HPLC-tandem mass spectrometry. It is filed as ADME, organism-based. Also on record: dose 30 mg/kg, route oral. The conditions noted are these: in vivo. In a few lines:
(§6)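 Seven-day-old Sprague-Dawley pups, males and females, 15 per group, were gavaged with 30 mg/kg (10 ml/kg). Breast-fed pups stayed with their dams; fasted pups were removed from 8 h predose through 5 h. Cardiac blood was drawn under isoflurane at 0.25, 0.5, 1, 2 and 5 h (composite, n=3/time point), with dichlorvos added. Plasma was analyzed by HPLC-MS/MS and Tmax read graphically.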

A short description of data set [12]: Terminal half life in healthy human at 150 mg, po administered as single dose by HPLC-tandem mass spectrometry under fed conditions. It is filed as ADME, organism-based. The conditions noted are these: in vivo, read-out: beta t1/2 (converted). In a few lines: (§7)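 Open-label crossover food-effect study in 18 healthy volunteers (9 male, 9 female, mean age 26). Each received a single 150 mg oral dose of the marketed formulation, once fasting from midnight and once after a high-fat, high-calorie breakfast, separated by a 7–10 day washout. Plasma and urine were collected over 0–72 h and assayed by HPLC-MS/MS for oseltamivir and carboxylate.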

Data set [13] can be described thus: Tmax in juvenile breast-fed Sprague-Dawley rat at 30 mg/kg, po administered as water solution by HPLC-tandem mass spectrometry. Further details: dose 30 mg/kg, route oral. It counts as ADME, organism-based. The conditions noted are these: in vivo. The method, boiled down:
as §6

Data set [14] can be described thus: Tmax in juvenile fasted Sprague-Dawley rat at 30 mg/kg, po administered as solution in bovine milk by HPLC-tandem mass spectrometry. It is filed as ADME, organism-based. Further details: dose 30 mg/kg, route oral. The conditions noted are these: in vivo. In a few lines: as §6
Data set [15] can be described thus: AUC(0 to 5 hrs) in juvenile breast-fed Sprague-Dawley rat at 30 mg/kg, po administered as water solution by HPLC-tandem mass spectrometry. It counts as ADME, organism-based. Further details: time < 5 hr, dose 30 mg/kg, route oral. The conditions noted are these: plasma. The method, boiled down:
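7-day-old Sprague-Dawley pups (9.7-18.9 g, both sexes), 15 per group. Given 30 mg/kg by oral gavage (10 ml/kg); breast-fed pups stayed with dams, fasted pups were removed 8 h before dosing. Blood taken by cardiac puncture under isoflurane at 0.25, 0.5, 1, 2 and 5 h, n=3 per time point (composite design). Dichlorvos-treated plasma assayed by LC-MS/MS; AUC0-5h by noncompartmental analysis.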

A short description of data set [16]: AUC(0 to 6 hrs) in adult fasted Sprague-Dawley rat at 30 mg/kg, po administered as water solution by HPLC-tandem mass spectrometry. It counts as ADME, organism-based. Also on record: time < 6 hr, dose 30 mg/kg, route oral. The conditions noted are these: plasma. The method, boiled down:
as §2

Data set [17] is described as follows: Cmax in adult fasted Sprague-Dawley rat at 30 mg/kg, po administered as 125 mM aqueous Gly-Sar solution by HPLC-tandem mass spectrometry. It counts as ADME, organism-based. Also on record: dose 30 mg/kg, route oral. The conditions noted are these: in vivo. In a few lines: as §4
The nature of data set [18]: Drug uptake in CHOK1 cells at 5 to 100 uM after 10 mins by HPLC coupled with radiodetection analysis. It is filed as ADME, cell-based, Cricetulus griseus. The conditions noted are these: chinese hamster, cho-k1, 10 min.
Data set [19] can be described thus: Renal clearance in healthy human at 150 mg, po administered as single dose by HPLC-tandem mass spectrometry under fasting conditions. It counts as ADME, organism-based, Kidney. The conditions noted are these: in vivo. The method, boiled down: as §7
The nature of data set [20]: Tmax in adult fed Sprague-Dawley rat at 30 mg/kg, po administered as solution in bovine milk by HPLC-tandem mass spectrometry. It is filed as ADME, organism-based. Further details: dose 30 mg/kg, route oral. The conditions noted are these: in vivo. In a few lines: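 Cannulated adult male Sprague-Dawley rats with chow ad libitum, 3 per vehicle, were given oral 30 mg/kg (10 ml/kg). Plasma analysis was by HPLC-MS/MS, with Tmax taken graphically from concentration-time profiles.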

Data set [21] in a line: Drug uptake in CHOK1 cells expressing human PEPT1 at pH 6 by HPLC coupled with radiodetection analysis. It counts as ADME, cell-based, Cricetulus griseus. The conditions noted are these: chinese hamster, cho-k1, pH 6. In a few lines:
as §3

The nature of data set [22]: Drug uptake in CHOK1 cells expressing human PEPT1 by HPLC coupled with radiodetection analysis in presence of KH and Hanks' balanced salt solution. The conditions noted are these: chinese hamster, cho-k1. It is filed as ADME, cell-based, Cricetulus griseus. In a few lines: as §3
Data set [23] is described as follows: AUC(0 to infinity) in adult fed Sprague-Dawley rat at 30 mg/kg, po administered as solution in bovine milk by HPLC-tandem mass spectrometry. It counts as ADME, organism-based. Further details: time infinity, dose 30 mg/kg, route oral. The conditions noted are these: in vivo. In a few lines:
as §5

Two molecules from ChEMBL document CHEMBL3526035, “Role of the intestinal peptide transporter PEPT1 in oseltamivir absorption: in vitro and in vivo studies” (Drug Metab Dispos, 2012) can be followed below.

For `CCC(CC)O[C@@H]1C=C(C(=O)O)C[C@H](N)[C@H]1NC(C)=O` [OSELTAMIVIR CARBOXYLATE], the figures for the peak concentration (Cmax) in data set [1], in data set [4] and in data set [17] were 441 ng/mL, 693 ng/mL and 2560 ng/mL, respectively. For the same molecule, the figures for the AUC(0-t) at 6 h in data set [2] and in data set [16] were 8350 ng·h/mL and 5910 ng·h/mL, respectively. In addition, the Drug uptake entry in data set [3], in data set [5], in data set [18], in [21] and in data set [22] was “Active” each time. Besides, the results for the AUC(0-inf) in [6] and in [23] were 6220 ng·h/mL and 6340 ng·h/mL, respectively. The AUC(0-t) at 24 h in data set [7] came to 6330 ng·h/mL; in [8], 5540 ng·h/mL. The apparent clearance CL/F in [9] came out at 385 mL/min. In addition, the dose excreted in [10] is 58.5%. For the same molecule, the Tmax in data set [11] turned out to be 2 h; in [13], 5 h; in data set [14], 5 h; in data set [20], 0.75 h. Further, the half-life in [12] was 8.2 h. This molecule gave an AUC(0-t) at 5 h in [15] of 5070 ng·h/mL. The molecule also gave a CL renal in [19] of 223 mL/min.

On to `CCOC(=O)C1=C[C@@H](OC(CC)CC)[C@H](NC(C)=O)[C@@H](N)C1` [OSELTAMIVIR], for which the results for the Cmax in data set [1], in data set [4] and in data set [17] were 101 ng/mL, 926 ng/mL and 2070 ng/mL, respectively. The values for the area under the curve AUC(0-t) at 6 h in data set [2] and in data set [16] were 3780 ng·h/mL and 2680 ng·h/mL, respectively. For the same molecule, the Drug uptake entry in data set [3], in data set [5], in data set [18], in data set [21] and in data set [22] was “Active” each time. The AUC(0-inf) in data set [6] worked out at 244 ng·h/mL; in data set [23], 2810 ng·h/mL. Also, the AUC(0-t) at 24 h in data set [7] is 2800 ng·h/mL; in data set [8] it was 238 ng·h/mL. For the same molecule, the apparent clearance CL/F in data set [9] turned out to be 9540 mL/min. In addition, in [10], the dose excreted came to 3.09%. Moreover, the time to peak (Tmax) in [11] came to 0.5 h; in data set [13], 1 h; in data set [14] it was 1 h; in [20], 0.41 h. The half-life in [12] was 2.15 h. The molecule also gave an AUC(0-t) at 5 h in data set [15] of 20300 ng·h/mL. Also, in data set [19], the CL renal is 340 mL/min.

Broadly, the Cmax is the peak of the concentration-time curve. A word on the AUC(0-t): it is the area under the concentration-time curve up to a stated or last time point. One may read the AUC(0-inf) as total exposure, with the tail of the curve extrapolated. Higher therefore signals high exposure. The CL/F is clearance divided by bioavailability, as obtained after extravascular dosing. For orientation: Tmax means the time from dosing to the highest level.
